The source of these data is ChEMBL document CHEMBL3865819, “Myrsinane, Premyrsinane, and Cyclomyrsinane Diterpenes from Euphorbia falcata as Potassium Ion Channel Inhibitors with Selective G Protein-Activated Inwardly Rectifying Ion Channel (GIRK) Blocking Effects” (J Nat Prod, 2016).

Common to all, as to type: cell-based
In data set [1] the target is T1, hERG (KCNH2) (Homo sapiens, UniProt Q12809). Nature of the data set: Inhibition of human ERG expressed in HEK293 cells assessed as decrease in channel current at 10 uM after 3 mins at -80 mV holding potential by automated patch-clamp electrophysiology assay. The following applies: HEK293 cells that express hERG. Summed up: (§1)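 HEK-293 cells stably transfected with hERG (Kv11.1), whole-cell automated planar patch clamp. External solution 4 mM KCl, pH 7.4; internal KCl/KF/EGTA, pH 7.2. Protocol: 100 ms −40 mV reference step, 3 s at 20 mV, then 1 s at −40 mV for the outward tail current. After control, 3, 10, 30 μM cumulative, ~3 min each; amitriptyline 10 μM reference, then wash-out; two or three cells; DMSO ≤0.3% final.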

Data set [2] addresses T2, Kir3.1/Kir3.4 (Homo sapiens) (UniProt P48549+P48544). Kind of data set: Inhibition of GTPgammaS-induced activation of GIRK1/4 (unknown origin) expressed in HEK293 cells assessed as decrease in channel current at 1 uM after 2 mins at -40 mV holding potential by automated patch-clamp electrophysiology assay. Summed up:
(§2)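 Whole-cell automated planar patch clamp on HEK-293 cells stably expressing GIRK1/4 (Kir3.1/3.4). Internal solution carries 0.9 mM GTPγS to activate channels; bath switched from 4 mM K+ to high-K+ (25 mM KCl) external, pH 7.4. Step to 60 mV, ramp to −140 mV, 100 ms at −140 mV, ~0.1 Hz; inward current read at −140 mV. After 3 min control, 1 then 10 μM for ~2 min each; K+-free solution baseline; two to three cells.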

Data set [3] concerns the target T2, Kir3.1/Kir3.4 (Homo sapiens). Kind of data set: Inhibition of GTPgammaS-induced activation of GIRK1/4 (unknown origin) expressed in HEK293 cells assessed as decrease in channel current at 10 uM after 2 mins at -40 mV holding potential by automated patch-clamp electrophysiology assay. Summed up:
as §2

Data set [4] deals with T1, hERG (KCNH2). Nature of the data set: Inhibition of human ERG expressed in HEK293 cells assessed as decrease in channel current at 30 uM after 3 mins at -80 mV holding potential by automated patch-clamp electrophysiology assay. The following applies: HEK293 cells that express hERG. The essentials:
as §1

In data set [5] the target is T1, hERG (KCNH2). Kind of data set: Inhibition of human ERG expressed in HEK293 cells assessed as decrease in channel current at 3 uM after 3 mins at -80 mV holding potential by automated patch-clamp electrophysiology assay. Particulars: HEK293 cells that express hERG. Summed up: as §1
The next data set concerns the target T3, Kir3.1/Kir3.4 (Homo sapiens, UniProt P48544+P48549).
T3 sequence (P48549 whole entry): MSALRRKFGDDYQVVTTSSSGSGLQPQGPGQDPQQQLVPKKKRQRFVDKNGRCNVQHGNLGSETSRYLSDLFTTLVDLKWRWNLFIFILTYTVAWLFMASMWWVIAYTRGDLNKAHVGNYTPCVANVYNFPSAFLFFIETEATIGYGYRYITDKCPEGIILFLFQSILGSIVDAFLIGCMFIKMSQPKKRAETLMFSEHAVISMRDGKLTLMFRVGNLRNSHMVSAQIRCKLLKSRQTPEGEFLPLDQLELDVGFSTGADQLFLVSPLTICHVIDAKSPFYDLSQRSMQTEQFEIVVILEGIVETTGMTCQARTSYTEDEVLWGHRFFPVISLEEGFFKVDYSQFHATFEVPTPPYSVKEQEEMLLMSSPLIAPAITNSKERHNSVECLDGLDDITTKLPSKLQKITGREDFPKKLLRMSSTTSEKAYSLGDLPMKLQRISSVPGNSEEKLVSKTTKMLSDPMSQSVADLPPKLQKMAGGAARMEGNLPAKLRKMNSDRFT
T3 sequence (P48544 whole entry): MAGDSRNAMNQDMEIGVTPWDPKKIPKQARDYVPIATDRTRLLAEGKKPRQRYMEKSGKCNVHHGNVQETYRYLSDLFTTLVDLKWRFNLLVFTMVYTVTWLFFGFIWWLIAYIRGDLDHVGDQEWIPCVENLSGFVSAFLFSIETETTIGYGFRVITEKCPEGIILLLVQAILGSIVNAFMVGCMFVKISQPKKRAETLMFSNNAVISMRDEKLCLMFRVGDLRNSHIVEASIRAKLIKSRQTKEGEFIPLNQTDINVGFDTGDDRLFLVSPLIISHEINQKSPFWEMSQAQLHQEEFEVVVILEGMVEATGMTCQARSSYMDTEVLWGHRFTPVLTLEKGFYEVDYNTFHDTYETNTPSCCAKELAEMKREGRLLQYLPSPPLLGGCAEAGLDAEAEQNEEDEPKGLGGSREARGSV
Kind of data set: Inhibition of GTPgammaS-induced activation of GIRK1/4 (unknown origin) expressed in HEK293 cells assessed as decrease in channel current after 2 mins at -40 mV holding potential by automated patch-clamp electrophysiology assay. The essentials:
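HEK-293 cells stably expressing Kir3.1/3.4, grown in MEM with 10% FBS and zeocin, trypsinised and resuspended serum-free. Whole-cell automated planar patch clamp. Internal solution contained 0.9 mM GTPγS. Recordings began in normal external solution (4 mM K+), then switched to high-K+ external solution (25 mM KCl, pH 7.4). Each cycle: step to 60 mV for 100 ms, 500 ms ramp to −140 mV, hold at −140 mV for 100 ms, about 0.1 Hz. Inward current taken from the −140 mV segment. After a 3 min control period, compound was added in rising concentrations, about 2 min each: 1 and 10 μM for screening on 2–3 cells, or 1, 3, 10 and 30 μM on at least 5 cells for IC50. Final DMSO was 0.3% or less. Current in K+-free solution served as baseline. 1 μM propafenone was the reference.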

T1 sequence (Q12809 whole entry): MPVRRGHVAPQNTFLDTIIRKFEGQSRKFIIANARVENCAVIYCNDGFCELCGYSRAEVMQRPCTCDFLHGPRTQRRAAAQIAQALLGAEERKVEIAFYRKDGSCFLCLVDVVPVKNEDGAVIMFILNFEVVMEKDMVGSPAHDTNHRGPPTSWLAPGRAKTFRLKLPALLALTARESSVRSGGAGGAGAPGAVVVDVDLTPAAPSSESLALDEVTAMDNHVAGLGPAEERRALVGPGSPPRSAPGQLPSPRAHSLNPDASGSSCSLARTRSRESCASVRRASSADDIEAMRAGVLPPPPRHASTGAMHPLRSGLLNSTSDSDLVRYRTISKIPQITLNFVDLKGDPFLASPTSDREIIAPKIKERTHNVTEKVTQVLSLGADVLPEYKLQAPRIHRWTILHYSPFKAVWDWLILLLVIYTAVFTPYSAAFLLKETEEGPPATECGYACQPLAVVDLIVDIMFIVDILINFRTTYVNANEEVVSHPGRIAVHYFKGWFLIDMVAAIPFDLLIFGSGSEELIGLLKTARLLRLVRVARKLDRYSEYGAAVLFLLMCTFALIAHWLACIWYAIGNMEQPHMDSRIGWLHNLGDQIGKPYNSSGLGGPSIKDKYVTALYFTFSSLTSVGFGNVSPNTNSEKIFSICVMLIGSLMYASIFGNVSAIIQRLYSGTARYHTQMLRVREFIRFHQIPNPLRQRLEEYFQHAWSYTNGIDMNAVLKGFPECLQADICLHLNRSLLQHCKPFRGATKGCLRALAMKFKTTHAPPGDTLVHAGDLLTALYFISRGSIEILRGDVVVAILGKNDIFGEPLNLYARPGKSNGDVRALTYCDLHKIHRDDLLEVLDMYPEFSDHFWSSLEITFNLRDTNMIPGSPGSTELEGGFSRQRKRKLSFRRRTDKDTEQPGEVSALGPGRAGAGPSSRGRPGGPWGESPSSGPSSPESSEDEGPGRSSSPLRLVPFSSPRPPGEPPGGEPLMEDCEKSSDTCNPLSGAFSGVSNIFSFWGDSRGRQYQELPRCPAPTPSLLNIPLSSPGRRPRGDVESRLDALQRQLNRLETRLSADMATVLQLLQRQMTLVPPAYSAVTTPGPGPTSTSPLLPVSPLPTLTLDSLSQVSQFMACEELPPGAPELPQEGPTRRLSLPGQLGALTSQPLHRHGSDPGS

For the molecule `CCC(C)C(=O)O[C@H]1C(=O)[C@@]23CO[C@@](C)([C@H](OC(C)=O)[C@@]4(OC(C)=O)C[C@H](C)[C@H](OC(=O)c5cccnc5)[C@@H]4[C@H]2OC(C)=O)[C@@H]3[C@@H]2[C@H]1C[C@]2(C)OC(C)=O` (stereo not given in full), the inhibition at 0.05 h, 10 µM on hERG (KCNH2) [1] amounted to 14%. The results for the inhibition in data set [2] and in data set [3] were 31% and 72%, respectively. For the same molecule, the inhibition at 0.05 h, 30 µM at hERG (KCNH2) [4] was determined as 25%. The inhibition at 0.05 h, 3 µM on hERG (KCNH2) [5] stood at 4%. Besides, the IC50 at Kir3.1/Kir3.4 came to 4.9 µM.

In the case of `CCC(=O)O[C@@H]1[C@@H]2[C@@H](OC(C)=O)[C@@]34CO[C@@](C)([C@H](OC(C)=O)[C@@]2(OC(C)=O)C[C@@H]1C)[C@@H]3[C@@H](C(C)(C)OC(C)=O)C=CC4=O`, the inhibition at 0.05 h, 10 µM at hERG (KCNH2) [1] turned out to be 13%. Moreover, the inhibition in data set [2] was found to be 24%; in data set [3] it was 62%. For the same molecule, the inhibition at 0.05 h, 30 µM on hERG (KCNH2) [4] is 18%. Moreover, at hERG (KCNH2) [5], the inhibition at 0.05 h, 3 µM is 5%. For the same molecule, the 50% inhibitory concentration (IC50) on Kir3.1/Kir3.4 was found to be 6.7 µM.

As to `CC(=O)O[C@@H]1[C@H]2[C@@H](OC(=O)C(C)C)[C@@H](C)C[C@]2(OC(C)=O)[C@@H](OC(C)=O)[C@]2(C)OC[C@]13C(=O)[C@H](OC(C)=O)[C@@H]1C[C@](C)(OC(C)=O)[C@@H]1[C@@H]23`, the inhibition at 0.05 h, 10 µM at hERG (KCNH2) [1] was found to be 16%. The figures for the inhibition in data set [2] and in data set [3] were 28% and 61%, respectively. The inhibition at 0.05 h, 30 µM on hERG (KCNH2) [4] is 23%. Moreover, the inhibition at 0.05 h, 3 µM on hERG (KCNH2) [5] turned out to be 8%. Also, the IC50 on Kir3.1/Kir3.4 was determined as 9.7 µM.

As for `CC(=O)O[C@@H]1[C@H]2[C@@H](OC(=O)C(C)C)[C@@H](C)C[C@]2(OC(C)=O)[C@@H](OC(C)=O)[C@]2(C)OC[C@]13C(=O)C=C[C@H](C(C)(C)OC(C)=O)[C@@H]23` [EUPHORBIAPROLIFERIN C], the inhibition at 0.05 h, 10 µM on hERG (KCNH2) [1] is 4%. Moreover, the inhibition in data set [2] turned out to be 34%; in data set [3] it was 69%. Further, the inhibition at 0.05 h, 30 µM on hERG (KCNH2) [4] was determined as 16%. In addition, the inhibition at 0.05 h, 3 µM on hERG (KCNH2) [5] is 0%. Also, at Kir3.1/Kir3.4, the IC50 amounted to 4.7 µM.

On to `CC(=O)O[C@@H]1[C@H]2[C@@H](OC(=O)c3ccccc3)[C@@H](C)C[C@]2(OC(C)=O)[C@@H](OC(C)=O)[C@]2(C)OC[C@]13C(=O)C=C[C@H](C(C)(C)OC(C)=O)[C@@H]23`, for which, on hERG (KCNH2) [1], the inhibition at 0.05 h, 10 µM stood at 20%. Besides, the inhibition turned out to be 43% in data set [2] and 83% in data set [3]. Also, the inhibition at 0.05 h, 30 µM at hERG (KCNH2) [4] was 39%. For the same molecule, the inhibition at 0.05 h, 3 µM on hERG (KCNH2) [5] amounted to 9%. Moreover, the IC50 at Kir3.1/Kir3.4 turned out to be 2.5 µM.
